Numbered stars: 1 amine (or outer) side, 2 acyl side, 3 side chain; on linkers, the order of the positions; unused ones are H or OH. Bridge positions count the residues as written; N and C are the ends. Peptide text beside a SMILES is read from it. I, II: the chains in the order shown. Suberoyl = O=C(CCCCCCC(=O)[*:2])[*:1]
Experiments:
[1] = target: T1, Neuropeptide Y receptor type 2 (Homo sapiens, UniProt P49146); test: Displacement of [3H]propionyl-pNPY from human NPY Y2 receptor expressed in CHO cells co-expressing Gqi5-mtAEQ after 90 mins by liquid scintillation counting; type: cell-based
T1 sequence (P49146 whole entry): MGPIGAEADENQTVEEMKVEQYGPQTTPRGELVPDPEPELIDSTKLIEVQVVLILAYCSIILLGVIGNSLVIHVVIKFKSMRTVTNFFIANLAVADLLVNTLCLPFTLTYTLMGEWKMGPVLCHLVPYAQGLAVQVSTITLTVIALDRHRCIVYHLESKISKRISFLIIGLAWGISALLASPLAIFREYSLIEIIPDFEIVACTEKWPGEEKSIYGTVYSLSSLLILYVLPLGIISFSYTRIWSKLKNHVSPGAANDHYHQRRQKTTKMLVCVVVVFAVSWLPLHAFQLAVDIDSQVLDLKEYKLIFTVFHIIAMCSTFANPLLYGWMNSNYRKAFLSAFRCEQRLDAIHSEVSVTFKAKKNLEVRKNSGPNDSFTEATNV
How it was run: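 Adherent CHO-hY2R-Gqi5-mtAEQ cells in buffer I with 1% BSA and 0.1 mg/mL bacitracin at 22 °C. […] Incubation was 90 min, followed by two ice-cold washes, lysis and scintillation counting.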

[2] = target: T2, Neuropeptide Y receptor type 4 (Homo sapiens, UniProt P50391); test: Agonist activity at human NPY Y4 receptor expressed in HEK293 cells co-expressing CRE-Luc gene assessed as inhibition of forskolin stimulated luciferase activity after 4.5 hrs by luminescence assay; type: functional, cell-based
How it was run: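 HEK293 cells stably co-transfected with a CRE-controlled firefly luciferase reporter and hY4R, tested in phenol-red-free DMEM, pH 7.4. The maximal inhibition by PP was set to 0% activity (α = 1.0). Data are means ± SEM of at least 3 experiments in triplicate.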

[3] = target: T3, Neuropeptide Y receptor type 1 (Homo sapiens, UniProt P25929); test: Displacement of [3H]UR-MK136 from human NPY Y1 receptor expressed in human MCF7 cells by liquid scintillation counting; type: cell-based
T3 sequence (P25929 whole entry): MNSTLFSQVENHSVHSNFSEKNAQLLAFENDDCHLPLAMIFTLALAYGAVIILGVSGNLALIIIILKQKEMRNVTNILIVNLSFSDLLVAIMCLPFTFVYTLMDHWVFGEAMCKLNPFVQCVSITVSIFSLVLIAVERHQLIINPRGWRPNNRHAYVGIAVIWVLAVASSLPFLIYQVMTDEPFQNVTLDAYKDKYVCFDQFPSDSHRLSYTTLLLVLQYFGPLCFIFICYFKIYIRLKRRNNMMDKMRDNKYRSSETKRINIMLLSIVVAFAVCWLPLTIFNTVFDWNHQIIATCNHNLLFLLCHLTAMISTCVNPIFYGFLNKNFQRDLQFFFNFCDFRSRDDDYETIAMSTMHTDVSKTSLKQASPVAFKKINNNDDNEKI

[4] = target: T2, Neuropeptide Y receptor type 4; test: Agonist activity at human NPY Y4 receptor expressed in CHO cells co-expressing Gqi5-mtAEQ assessed as induction of calcium mobilization by aequorin luminescence assay; type: functional, cell-based
How it was run: (§1)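 Luminescence was integrated as area under the curve and normalized to the response to 1 µM PP. Data are means ± SEM of at least 3 independent experiments, each run in triplicate.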

[5] = target: T2, Neuropeptide Y receptor type 4; test: Displacement of [3H](2R,7R)-10 from human NPY Y4 receptor expressed in CHO cells co-expressing Gqi5-mtAEQ after 90 mins in presence of sodium-free HEPES buffer by liquid scintillation counting; type: cell-based
[6] = target: T2, Neuropeptide Y receptor type 4; test: Intrinsic activity at human NPY Y4 receptor expressed in HEK293 cells co-expressing CRE-Luc gene assessed as inhibition of forskolin stimulated luciferase activity after 4.5 hrs by luminescence assay relative to pancreatic polypeptide; type: functional, cell-based
How it was run: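 HEK293 cells stably co-transfected with a CRE-controlled firefly luciferase reporter and hY4R, tested in phenol-red-free DMEM, pH 7.4. […] The maximal inhibition by PP was set to 0% activity (α = 1.0). Data are means ± SEM of at least 3 experiments in triplicate.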

[7] = target: T2, Neuropeptide Y receptor type 4; test: Intrinsic activity at human NPY Y4 receptor expressed in CHO cells co-expressing Gqi5-mtAEQ assessed as induction of calcium mobilization by aequorin luminescence assay relative to pancreatic polypeptide; type: functional, cell-based; how it was run: as §1
[8] = target: T4, Neuropeptide Y receptor type 5 (Homo sapiens, UniProt Q15761); test: Displacement of [3H]propionyl-pNPY from human NPY Y5 receptor expressed in human HEC1b cells after 120 mins by liquid scintillation counting; type: cell-based
T4 sequence (Q15761 whole entry): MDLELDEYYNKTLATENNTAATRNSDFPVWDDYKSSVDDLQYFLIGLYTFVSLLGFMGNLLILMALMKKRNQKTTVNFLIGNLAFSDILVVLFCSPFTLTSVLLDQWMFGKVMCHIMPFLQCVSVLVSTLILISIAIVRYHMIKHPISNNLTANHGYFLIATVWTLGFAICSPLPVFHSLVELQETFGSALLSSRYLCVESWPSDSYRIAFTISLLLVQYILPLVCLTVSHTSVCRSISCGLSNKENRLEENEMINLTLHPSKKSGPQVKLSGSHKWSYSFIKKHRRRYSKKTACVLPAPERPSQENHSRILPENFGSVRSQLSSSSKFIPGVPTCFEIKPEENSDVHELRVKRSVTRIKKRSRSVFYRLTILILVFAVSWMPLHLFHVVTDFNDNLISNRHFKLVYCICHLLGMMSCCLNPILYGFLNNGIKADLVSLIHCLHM
How it was run: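 Adherent HEC-1B-hY5 cells in buffer II with 1% BSA and 0.1 mg/mL bacitracin at 22 °C. […] Incubation was 120 min, followed by ice-cold washes, lysis and scintillation counting.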

[9] = target: T2, Neuropeptide Y receptor type 4; test: Displacement of [3H](2R,7R)-10 from human NPY Y4 receptor expressed in CHO cells co-expressing Gqi5-mtAEQ after 90 mins in presence of L-15 medium by liquid scintillation counting; type: cell-based
[10] = target: T2, Neuropeptide Y receptor type 4; test: Displacement of [3H]18 from human NPY Y4 receptor expressed in CHO cells co-expressing Gqi5-mtAEQ after 90 mins by liquid scintillation counting; type: cell-based; settings: cho

T2 sequence (P50391 whole entry): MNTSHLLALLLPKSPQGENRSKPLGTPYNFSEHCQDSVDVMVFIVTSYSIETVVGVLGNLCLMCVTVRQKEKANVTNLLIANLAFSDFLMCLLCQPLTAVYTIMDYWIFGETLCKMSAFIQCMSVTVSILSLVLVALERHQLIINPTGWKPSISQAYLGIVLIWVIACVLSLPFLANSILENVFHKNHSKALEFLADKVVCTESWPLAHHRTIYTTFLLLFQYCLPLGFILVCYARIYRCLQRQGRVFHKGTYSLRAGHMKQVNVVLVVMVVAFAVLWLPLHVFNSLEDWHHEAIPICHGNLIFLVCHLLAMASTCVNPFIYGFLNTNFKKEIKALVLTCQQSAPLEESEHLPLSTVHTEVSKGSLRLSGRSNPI

## CC(C)C[C@H](NC(=O)[C@H](CCCNC(=N)N)NC(=O)[C@H](Cc1ccc(O)cc1)NC(=O)CCCCCCC(=O)N[C@@H](Cc1ccc(O)cc1)C(=O)N[C@@H](CCCNC(=N)N)C(=O)N[C@@H](CC(C)C)C(=O)N[C@@H](CCCNC(=N)N)C(=O)N[C@@H](Cc1ccc(O)cc1)C(N)=O)C(=O)N[C@@H](C)C(=O)N[C@@H](Cc1ccc(O)cc1)C(N)=O (I: YRLAY-NH2 / II: YRLRY-NH2; linker I:N-II:N via Suberoyl)
[1]
  Ki: > 3000 nM
[2]
  EC50: 150 nM
[3]
  Ki: 1600 nM
[4]
  EC50: 310 nM
[5]
  Ki: 11 nM
[6]
  Intrinsic activity: 0.99
[7]
  Intrinsic activity: 0.85
[8]
  Ki: 460 nM

## CC(C)C[C@H](NC(=O)[C@H](CCCNC(=N)N)NC(=O)[C@H](Cc1ccc(O)cc1)NC(=O)CCCCCCC(=O)N[C@@H](Cc1ccc(O)cc1)C(=O)N[C@@H](CCCNC(=N)N)C(=O)N[C@@H](CC(C)C)C(=O)N[C@@H](CCCNC(=N)N)C(=O)N[C@@H](Cc1ccc(O)cc1)C(N)=O)C(=O)N[C@@H](CCCNC(=N)N)C(=O)N[C@@H](Cc1ccc(O)cc1)C(N)=O (I: YRLRY-NH2 / II: YRLRY-NH2; linker I:N-II:N via Suberoyl)
[1]
  Ki: 1700 nM
[2]
  EC50: 86 nM
[3]
  Ki: 720 nM
[4]
  EC50: 49 nM
[5]
  Ki: 3.5 nM
[6]
  Intrinsic activity: 0.93
[7]
  Intrinsic activity: 0.73
[8]
  Ki: 280 nM

## CC[C@H](C)[C@H](N)C(=O)N[C@H]1CCC(=O)NC[C@@H](C(=O)N[C@@H](Cc2ccc(O)cc2)C(=O)N[C@@H](CCCN=C(N)N)C(=O)N[C@@H](CC(C)C)C(=O)N[C@@H](CCCN=C(N)N)C(=O)N[C@@H](Cc2ccc(O)cc2)C(N)=O)NC(=O)[C@@H]2CCCN2C(=O)[C@H](NC(=O)[C@@H](N)[C@@H](C)CC)CCC(=O)NC[C@H](C(=O)N[C@@H](Cc2ccc(O)cc2)C(=O)N[C@@H](CCCN=C(N)N)C(=O)N[C@@H](CC(C)C)C(=O)N[C@@H](CCCN=C(N)N)C(=O)N[C@@H](Cc2ccc(O)cc2)C(N)=O)NC(=O)[C@@H]2CCCN2C1=O
[6]
  Intrinsic activity: 1.01
[7]
  Intrinsic activity: 0.62

## CC(C)C[C@H](NC(=O)[C@H](C)NC(=O)[C@H](Cc1ccc(O)cc1)NC(=O)CCCCCCC(=O)N[C@@H](Cc1ccc(O)cc1)C(=O)N[C@@H](C)C(=O)N[C@@H](CC(C)C)C(=O)N[C@@H](CCCNC(=N)N)C(=O)N[C@@H](Cc1ccc(O)cc1)C(N)=O)C(=O)N[C@@H](CCCNC(=N)N)C(=O)N[C@@H](Cc1ccc(O)cc1)C(N)=O (I: YALRY-NH2 / II: YALRY-NH2; linker I:N-II:N via Suberoyl)
[1]
  Ki: > 10000 nM
[2]
  EC50: > 3000 nM
[3]
  Ki: > 3000 nM
[4]
  EC50: > 3000 nM
[5]
  Ki: > 3000 nM
[8]
  Ki: 550 nM

## CC(C)C[C@H](NC(=O)[C@H](C)NC(=O)[C@H](Cc1ccc(O)cc1)NC(=O)CCCCCCC(=O)N[C@@H](Cc1ccc(O)cc1)C(=O)N[C@@H](CCCNC(=N)N)C(=O)N[C@@H](CC(C)C)C(=O)N[C@@H](CCCNC(=N)N)C(=O)N[C@@H](Cc1ccc(O)cc1)C(N)=O)C(=O)N[C@@H](CCCNC(=N)N)C(=O)N[C@@H](Cc1ccc(O)cc1)C(N)=O (I: YALRY-NH2 / II: YRLRY-NH2; linker I:N-II:N via Suberoyl)
[1]
  Ki: > 3000 nM
[2]
  EC50: 160 nM
[3]
  Ki: 1400 nM
[4]
  EC50: 290 nM
[5]
  Ki: 12 nM
[6]
  Intrinsic activity: 0.98
[7]
  Intrinsic activity: 0.85
[8]
  Ki: 220 nM

## CC(C)C[C@H](NC(=O)[C@H](CCCNC(=N)N)NC(=O)[C@H](Cc1ccc(O)cc1)NC(=O)C(N)CCCCC(N)C(=O)N[C@@H](Cc1ccc(O)cc1)C(=O)N[C@@H](CCCNC(=N)N)C(=O)N[C@@H](CC(C)C)C(=O)N[C@@H](CCCNC(=N)N)C(=O)N[C@@H](Cc1ccc(O)cc1)C(N)=O)C(=O)N[C@@H](CCCNC(=N)N)C(=O)N[C@@H](Cc1ccc(O)cc1)C(N)=O (some centres undefined)
[5]
  Ki: 1.06 nM

## CC(C)C[C@H](NC(=O)[C@H](CCCNC(=N)N)NC(=O)[C@H](Cc1ccc(O)cc1)NC(=O)CCCCCCC(=O)N[C@@H](Cc1ccc(O)cc1)C(=O)N[C@@H](CCCNC(=N)N)C(=O)N[C@@H](CC(C)C)C(=O)N[C@@H](C)C(=O)N[C@@H](Cc1ccc(O)cc1)C(N)=O)C(=O)N[C@@H](C)C(=O)N[C@@H](Cc1ccc(O)cc1)C(N)=O (I: YRLAY-NH2 / II: YRLAY-NH2; linker I:N-II:N via Suberoyl)
[1]
  Ki: > 10000 nM
[2]
  EC50: > 3000 nM
[3]
  Ki: > 10000 nM
[5]
  Ki: > 3000 nM
[8]
  Ki: > 10000 nM

## CC(C)C[C@H](NC(=O)[C@H](CCCNC(=N)N)NC(=O)[C@H](Cc1ccc(O)cc1)NC(=O)[C@@H](N)CCCC[C@H](N)C(=O)N[C@@H](Cc1ccc(O)cc1)C(=O)N[C@@H](CCCNC(=N)N)C(=O)N[C@@H](CC(C)C)C(=O)N[C@@H](CCCNC(=N)N)C(=O)N[C@@H](Cc1ccc(O)cc1)C(N)=O)C(=O)N[C@@H](CCCNC(=N)N)C(=O)N[C@@H](Cc1ccc(O)cc1)C(N)=O
[9]
  Ki: 17 nM
[1]
  Ki: 950 nM
[2]
  EC50: 19 nM
[3]
  Ki: 930 nM
[4]
  EC50: 18 nM
[5]
  Ki: 2.3 nM
[6]
  Intrinsic activity: 1.07
[7]
  Intrinsic activity: 0.78
[8]
  Ki: 2100 nM

## CCC(=O)N[C@H](CCCC[C@@H](N)C(=O)N[C@H](Cc1ccc(O)cc1)C(=O)N[C@H](CCCNC(=N)N)C(=O)N[C@H](CC(C)C)C(=O)N[C@H](CCCNC(=N)N)C(=O)N[C@H](Cc1ccc(O)cc1)C(N)=O)C(=O)N[C@@H](Cc1ccc(O)cc1)C(=O)N[C@@H](CCCNC(=N)N)C(=O)N[C@@H](CC(C)C)C(=O)N[C@@H](CCCNC(=N)N)C(=O)N[C@@H](Cc1ccc(O)cc1)C(N)=O
[1]; cho
  Ki: 750 nM
[2]; hek293
  EC50: 27 nM
[3]; mcf7
  Ki: 290 nM
[4]; cho
  EC50: 59 nM
[5]; cho
  Ki: 2.8 nM
[6]
  Intrinsic activity: 0.98
[7]
  Intrinsic activity: 0.7
[8]
  Ki: 400 nM

## CC[C@H](C)[C@H](N)C(=O)N[C@H]1CCC(=O)NC[C@@H](C(=O)N[C@@H](Cc2ccc(O)cc2)C(=O)N[C@@H](CCCN=C(N)N)C(=O)N[C@@H](CC(C)C)C(=O)N[C@@H](CCCN=C(N)N)C(=O)N[C@@H](Cc2ccc(O)cc2)C(N)=O)NC(=O)[C@@H]2CCCN2C(=O)[C@@H](NC(=O)[C@@H](N)[C@@H](C)CC)CCC(=O)NC[C@@H](C(=O)N[C@@H](Cc2ccc(O)cc2)C(=O)N[C@@H](CCCN=C(N)N)C(=O)N[C@@H](CC(C)C)C(=O)N[C@@H](CCCN=C(N)N)C(=O)N[C@@H](Cc2ccc(O)cc2)C(N)=O)NC(=O)[C@@H]2CCCN2C1=O
[2]; hek293
  EC50: 5.5 nM
[4]; cho
  EC50: 8.5 nM
[5]; cho
  Ki: 1.6 nM
[10]
  Ki: 1.3 nM

From ChEMBL document CHEMBL4477203 (J Med Chem, 2016)
